Test results from PMC4806563 (Nature chemistry, 2016).

Assays:
PGTs 141–144 = test: Glycan microarray on ACG slide, PGTs 141–144 binding; parameters: species or system human; details: panel of glycans I–XI on ACG slide
Outline: (§1)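 Glycans I–XI carry a phosphonic acid tail and immobilize spontaneously and covalently on an aluminium oxide-coated glass (ACG) slide. Glycan concentration sets density and spacing. The printed array is incubated with antibody, then with a secondary antibody, and read by fluorescence. Surface dissociation constants (K_D surf) for glycan–antibody binding are derived from the signals.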

[1] = tested on: DyLight649-conjugated donkey anti-human IgG antibody; test: NHS glycan array, binding of secondary antibody; details: NHS slide
PG16 [2] = test: Glycan microarray on NHS-activated glass slide, PG16 binding; parameters: species or system human; details: glycans printed at 100 μM
PG16 [3] = test: Glycan microarray on ACG slide, PG16 binding; parameters: species or system human; details: ACG surface, 100 μM printed, serial dilution experiment
Outline: as §1

CC(=O)N[C@H]1[C@H](O[C@H]2[C@H](O)[C@@H](NC(C)=O)C(O)O[C@@H]2CO)O[C@H](CO)[C@@H](O[C@@H]2O[C@H](CO[C@H]3O[C@H](CO[C@H]4O[C@H](CO)[C@@H](O)[C@H](O)[C@@H]4O[C@H]4O[C@H](CO)[C@@H](O)[C@H](O)[C@@H]4O)[C@@H](O)[C@H](O[C@H]4O[C@H](CO)[C@@H](O)[C@H](O)[C@@H]4O[C@H]4O[C@H](CO)[C@@H](O)[C@H](O)[C@@H]4O)[C@@H]3O)[C@@H](O)[C@H](O[C@H]3O[C@H](CO)[C@@H](O)[C@H](O)[C@@H]3O[C@H]3O[C@H](CO)[C@@H](O)[C@H](O)[C@@H]3O[C@H]3O[C@H](CO)[C@@H](O)[C@H](O)[C@@H]3O)[C@@H]2O)[C@@H]1O (stereo partly shown) [Man9GlcNAc2]
PGTs 141–144 binding (PGTs 141–144): significant decrease in the affinity

Man4GlcAc2 [glycan 5]
fluorescent signal from non-specific binding of secondary antibody [1]: strong fluorescent signal

Man5GlcNAc2 [IV]
PG16 binding (PG16 [2]): could not observe binding
PG16 binding (PG16 [3]): unable to detect
